Experimental data reported in ChEMBL document CHEMBL1124632 (J Med Chem, 1989).

Key:
[1] = molecular target: T1, 5-hydroxytryptamine receptor 1B (Rattus norvegicus, UniProt P28564); assay: (§1) Inhibitory activity against 5-hydroxytryptamine 1B receptor of rat striatal membrane homogenate using [3H]5-HT as the radioligand.
How it was run: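 Competition binding on washed rat striatal membrane homogenate (8 mg) with 2.0 nM [³H]5-HT. 10⁻⁷ M 8-OH-DPAT and mesulergine block 5-HT1A and 5-HT1C sites; 10⁻⁶ M 5-HT defines nonspecific binding. Buffer: 50 mM Tris HCl, EDTA, MgSO₄, 10 μM pargyline, 0.1% ascorbate. Eleven concentrations, at least triplicate. 37 °C for 30 min, then glass-fiber filtration. Ki given.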

[2] = molecular target: T2, 5-hydroxytryptamine receptor 1A (Rattus norvegicus, UniProt P19327); assay: (§2) Inhibitory activity against 5-hydroxytryptamine 1A receptor of rat hippocampal tissue using [3H]OH-DPAT as radioligand.; format: tissue-based, Hippocampus
T2 sequence (P19327 whole entry): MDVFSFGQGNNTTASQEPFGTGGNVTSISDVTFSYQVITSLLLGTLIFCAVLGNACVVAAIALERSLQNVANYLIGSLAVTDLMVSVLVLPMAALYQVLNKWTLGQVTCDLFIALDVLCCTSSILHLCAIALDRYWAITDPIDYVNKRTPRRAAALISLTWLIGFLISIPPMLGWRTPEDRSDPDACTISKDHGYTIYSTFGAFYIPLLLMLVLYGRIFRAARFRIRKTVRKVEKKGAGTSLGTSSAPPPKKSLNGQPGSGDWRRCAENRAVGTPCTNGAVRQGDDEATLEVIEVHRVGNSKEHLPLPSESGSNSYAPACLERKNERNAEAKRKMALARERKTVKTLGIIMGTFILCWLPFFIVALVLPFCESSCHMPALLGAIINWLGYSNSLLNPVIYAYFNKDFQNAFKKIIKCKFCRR
How it was run: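 Rat hippocampal membranes (4 mg wet weight), washed and preincubated 15 min at 37 °C, in 50 mM Tris HCl with 0.5 mM Na₂EDTA, 10 mM MgSO₄, 10 μM pargyline and 0.1% ascorbate. 0.1 nM [³H]8-OH-DPAT, 1 μM 8-OH-DPAT for nonspecific binding. Eleven competitor concentrations, at least triplicate. Incubated 30 min at 37 °C, then filtered over glass fiber. Ki reported.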

[3] = molecular target: T2, 5-hydroxytryptamine receptor 1A; assay: as §2
Adrenergic receptor beta = Adrenergic receptor beta (Rattus norvegicus, UniProt P18090+P10608+P26255); assay: Inhibitory activity against beta adrenergic receptor of rat frontal cortex homogenate using (1.0 nM) [3H]- dihydroalprenolol; format: tissue-based
[4] = molecular target: T1, 5-hydroxytryptamine receptor 1B; assay: as §1; remark: listed apart in the source

T1 sequence (P28564 whole entry): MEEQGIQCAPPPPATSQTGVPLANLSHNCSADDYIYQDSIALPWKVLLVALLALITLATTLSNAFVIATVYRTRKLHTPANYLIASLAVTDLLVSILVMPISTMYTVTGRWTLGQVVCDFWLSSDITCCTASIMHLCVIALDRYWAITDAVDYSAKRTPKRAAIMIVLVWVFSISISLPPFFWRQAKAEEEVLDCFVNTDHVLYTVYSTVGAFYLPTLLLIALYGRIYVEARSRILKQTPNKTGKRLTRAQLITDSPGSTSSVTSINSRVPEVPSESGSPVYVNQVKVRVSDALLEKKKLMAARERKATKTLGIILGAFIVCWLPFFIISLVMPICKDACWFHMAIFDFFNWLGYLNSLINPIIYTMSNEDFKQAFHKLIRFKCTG

Row | Compound | Ki [1] [nM] | Ki [2] [nM] | Ki [3] [nM] | Ki (Adrenergic receptor beta) [nM] | Ki [4] [nM]
1 | CCCN(CCC)CC(O)COc1cccc2ccccc12 (centres undefined) | 8000 | 1320 |  |  | 
2 | CCCCN(CC)CCC(=O)c1cccc2ccccc12 |  | 3530 |  |  | 
3 | CCCCN(CCCC)CCCOc1cccc2ccccc12 |  |  | 225 | 8300 | 5650
4 | NCCOc1cccc2ccccc12 |  |  | 60 |  | 
5 | CN(C)Cc1cccc2ccccc12 |  | 3420 |  |  | 
6 | CN(C)CCCCc1ccccc1 | > 10000 | 5000 |  |  | 
7 | CCCCN(CC)CCCC1CCCc2ccccc21 (centres undefined) |  | 540 |  |  | 
8 | CCCCN(CC)CCOc1cccc2ccccc12 |  |  | 39 | 5000 | 1100
9 | CCCCN(CCCC)CCOc1cccc2ccccc12 |  |  | 150 | > 10000 | 9000
10 | CN(C)CCCNc1ccccc1 |  |  | > 25000 |  | > 10000
11 | CN(C)CCCCOc1cccc2ccccc12 |  |  | 400 |  | 1000
12 | CN(C)CCCOc1ccccc1 |  |  | 4850 |  | > 10000
13 | CCCCN(CC)CCCc1cccc2ccccc12 |  | 300 |  |  | 
14 | CCCN(C)CCOc1cccc2ccccc12 |  |  | 45 | 5300 | 1800
15 | CNCCCOc1ccccc1 |  |  | 3300 |  | 3100
16 | CN(C)CCCOc1cccc2ccccc12 |  |  | 345 | 2400 | 1000
17 | CCCN(CCC)CCCOc1cccc2ccccc12 |  |  | 450 |  | 6100
18 | CN(C)CCOc1cccc2ccccc12 |  |  | 80 | 4500 | 1500
19 | CN(C)CCCOc1ccccc1O |  |  | 4900 |  | > 10000
20 | CCCN(CCC)CCCOc1ccccc1 |  |  | 2750 |  | > 10000
21 | COc1ccccc1OCCCN(C)C |  |  | 3000 |  | > 10000
22 | CN(CCOc1cccc2ccccc12)Cc1ccccc1 |  |  | 95 |  | 
